Assay results from ChEMBL document CHEMBL4373710, “DNA Structural Alteration Leading to Antibacterial Properties of 6-Nitroquinoxaline Derivatives” (J Med Chem, 2019).
Activity calls are given as the source filed them. The rule behind the calls is not given here.

Columns and labels:
Staphylococcus aureus [1] = test: Inhibition of DNA synthesis in Staphylococcus aureus at 3.5 uM measured after 1 hr by BrdU incorporation assay; type: functional, organism-based
Outline: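 Log-phase S. aureus (10^5–10^6 CFU/mL) exposed to 3.5 µM for 1 h at 37°C, then BrdU pulse for 30 min; fixed in paraformaldehyde, permeabilised (Triton X-100/lysostaphin), DNA denatured in 2N HCl, stained with FITC anti-BrdU antibody, confocal imaging.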

[2] = test system: Staphylococcus epidermidis; test: Disruption of preformed biofilm in Staphylococcus epidermidis up to 4 times MIC measured after 12 hrs by crystal violet staining based light microscopic analysis; type: functional, organism-based
Outline: (§1)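 Planktonic cells washed off; 1% crystal violet 10 min, solubilised in 30% acetic acid, A550 read; wells also imaged at 20X by light microscopy.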

DNA [3] = test: Binding affinity to DNA isolated from HEK293 cells assessed as change in ellipticity at 262 nm at 15 to 180 uM by circular dichroism method; type: ADME, cell-free; conditions: human
Staphylococcus aureus [4] = test: Disruption of preformed biofilm in Staphylococcus aureus at 4 times MIC measured after 12 hrs by crystal violet staining based light microscopic analysis; type: functional; outline: as §1
Staphylococcus aureus [5] = test: Disruption of cell membrane in Staphylococcus aureus assessed as accumulation of propidium iodide negative cells at 3.5 uM by flow cytometric analysis (reference value: 98.2%); type: functional
DNA [6] = test: Binding affinity to DNA isolated from HEK293 cells assessed as change in B-DNA structure at 15 to 180 uM by circular dichroism method; type: ADME, cell-free; conditions: human, hek293, 180 µM
Calf thymus DNA [7] = test: Binding affinity to calf thymus DNA assessed as appearance of induced CD at […] by circular dichroism method; type: nucleic-acid assay; conditions: Bos taurus
Staphylococcus aureus [8] = test: Induction of morphological changes in Staphylococcus aureus assessed as change in microbe length at 3.5 uM by atomic force microscopic analysis (reference value: 1.37 +/- 0.09 micrometer); type: functional
Calf thymus DNA [9] = test: Binding affinity to calf thymus DNA assessed as change in B-DNA structure at 265 nm by circular dichroism method; type: nucleic-acid assay; conditions: Bos taurus
DNA [10] = test: Inhibition of ethidium bromide binding to Staphylococcus aureus DNA in presence of 10 to 200 mM NaCl by fluorescence assay; type: nucleic-acid assay
Outline: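 S. aureus genomic DNA (10 µM) with EtBr (5 µM) in 10 mM NaP pH 7, 10 mM NaCl and 1% DMSO, at 25 and 37 °C. Titrated with compound from 2.5 to 100 µM. Excitation 480 nm, emission scanned 520–700 nm, corrected for inner filter. Stern–Volmer analysis, triplicates. Variants: pH 6–8, or NaCl raised to 50 and 200 mM.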

- Activity (DNA [3]): Active
- Activity (DNA [6]): Active
- Activity (Calf thymus DNA [7]): Dose-dependent effect
- Activity (Calf thymus DNA [9]): Dose-dependent effect
- inhibition (DNA [10]): Active
Structure (SMILES): CN(C)CCCNc1nc2cc([N+](=O)[O-])ccc2nc1NCc1ccc(C(F)(F)F)cc1
- inhibition (Staphylococcus aureus [1]): Active
- Activity [2]: Active
- Activity (Staphylococcus aureus [4]): 100%
- Activity (Staphylococcus aureus [5]): 91.6%
- Activity (Staphylococcus aureus [8]): 2.3 um
